# Assay outcomes (PubChem BioAssay)
# In the library only some 2.7% were active in any assay of this set; here they are far more common.
# PAFAH1B2 FP inh – blocks human PAF acetylhydrolase 1b catalytic subunit 2; 1.2% of 340,000 active; P68402; recombinant PAFAH1B2, FP-rhodamine activity probe, fluorescence polarization; inhibition, % at 3.39 µM;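 active = inhibition above the mean of all tested compounds plus 3 SD, cut at about 24% in these data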;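 note: 0% = enzyme with DMSO and 100% = wells lacking PAFAH1B2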
# pPAFAH FP inh – pPAFAH (human) enzyme inhibition | Q13093 | recombinant pPAFAH, FP-rhodamine probe fluorescence polarization | inhibition, % at 3.39 µM | 1.5% of 330,000 active | AID 463082;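 active = inhibition above the mean inhibition across the screen plus 3 SD, cut at about 25% in these data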;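 note: inhibitors block binding of the rhodamine activity-based probe so polarization drops; 0% = enzyme with DMSO and 100% = wells lacking pPAFAH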
# ARFGAP1 inhibitor – inhibits rat ARF GTPase activating protein 1; Arfgap1-stimulated ARF1 GTP hydrolysis, GDP FP detection; inhibition, % at 16.5 µM; 0.26% of 360,000 active;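 active = inhibition above a per-plate limit, mean inhibition of low control wells plus 3 SD, cut at about 25% in these data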;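 note: 0% = DMSO wells with enzyme and 100% = wells lacking Arfgap1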
#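 System: truncated rat Arfgap1 GAP domain / Benchmarks: high control wells lacking Arfgap1, low control full reaction with DMSO / Times: compound-enzyme preincubation 20 min, reaction 120 min, detection 60 min, 25 °C / Repeats: one replicate per compound / Also added: human ARF1(Δ1-17)-GTP substrate / Measured by: Tracer-displacement fluorescence polarization with EDTA stop, 620/688 nm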
# ASAP1 GAP inh – ASAP1 ArfGAP inhibition. Q9ULH1. ASAP1-stimulated ARF1 GTP hydrolysis, GDP FP detection. inhibition, % at 16.5 µM. 0.19% of 360,000 active. AID 624377; in the data active = inhibition above about 25%;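 note: 0% = vehicle with enzyme and substrate and 100% = no enzyme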
# Target sequence (Q9ULH1 325-724 limits assumed): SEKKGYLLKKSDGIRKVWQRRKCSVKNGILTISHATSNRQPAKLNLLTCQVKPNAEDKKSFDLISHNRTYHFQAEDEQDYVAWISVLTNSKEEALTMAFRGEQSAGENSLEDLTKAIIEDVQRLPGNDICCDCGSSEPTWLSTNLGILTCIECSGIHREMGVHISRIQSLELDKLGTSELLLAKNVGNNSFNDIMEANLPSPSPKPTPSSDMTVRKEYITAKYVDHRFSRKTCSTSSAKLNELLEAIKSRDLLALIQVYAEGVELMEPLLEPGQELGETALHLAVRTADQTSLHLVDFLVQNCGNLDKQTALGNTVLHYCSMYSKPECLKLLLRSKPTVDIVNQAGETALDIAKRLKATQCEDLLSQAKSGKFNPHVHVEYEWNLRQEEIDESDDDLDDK
# PAFAH2 FP inh – inhibitors of human PAFAH2 | Q99487 | recombinant PAFAH2, FP-rhodamine activity probe, fluorescence polarization | inhibition, % at 3.39 µM | 0.99% of 340,000 active;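 active = inhibition above the mean over all tested compounds plus 3 SD, cut at about 30% in these data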;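 note: inhibitors block probe labeling of enzyme so polarization drops; 0% = enzyme with DMSO and 100% = wells lacking PAFAH2 protein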
# PAFAH1B3 inh – blocks human PAF acetylhydrolase 1B catalytic subunit 3 | 0.28% of 340,000 active | inhibition, % at 3.39 µM | recombinant PAFAH1B3, FP-rhodamine probe, fluorescence polarization;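 active = inhibition above the screen-wide average of all tested compounds plus 3 SD, cut at about 25% in these data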;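 note: 0% = enzyme with DMSO only and 100% = wells lacking PAFAH1B3 protein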
# Target sequence (Q15102 whole entry, looked up): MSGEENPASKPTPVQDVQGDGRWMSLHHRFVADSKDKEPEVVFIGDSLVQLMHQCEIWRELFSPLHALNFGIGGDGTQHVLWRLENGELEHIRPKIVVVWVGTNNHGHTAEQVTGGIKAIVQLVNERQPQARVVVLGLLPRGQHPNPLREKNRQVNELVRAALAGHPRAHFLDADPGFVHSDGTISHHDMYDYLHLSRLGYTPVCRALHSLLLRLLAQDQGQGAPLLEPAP
# PAFAH2 FP conf – confirmation of human PAFAH2 inhibitors; 65% of 2,300 active; shares compounds with PAFAH2 FP inh; inhibition, % at 3.39 µM; AID 493030; recombinant PAFAH2, FP-rhodamine activity probe, fluorescence polarization;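 active = mean inhibition over three repeats above a set limit taken from the earlier primary screen, cut at about 30% in these data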;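 note: inhibitor blocks binding of rhodamine activity probe so polarization falls; 0% = enzyme with DMSO and 100% = wells lacking PAFAH2 protein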
# Numbers without * were called inactive; nt = no result shown.
SMILES,PAFAH1B2 FP inh,pPAFAH FP inh,ARFGAP1 inhibitor,ASAP1 GAP inh,PAFAH2 FP inh,PAFAH1B3 inh,PAFAH2 FP conf
CC(=O)c1ccccc1NC(=O)COC(=O)/C=C/c1ccc(C)o1,2.1,6.2,3.3,4.6,31.4*,1.0,24.4
COc1ccc(OC)c(/C=C/C(=O)OCC(=O)NCc2cccs2)c1,2.7,-1.7,5.9,1.9,45.9*,9.1,50.4*
Cc1cc(C)cc(NC(=O)COC(=O)c2ccc(CN3CCCC3=O)cc2)c1,4.7,14.0,12.0,23.4,86.1*,-1.9,85.2*
Cc1ccc([N+](=O)[O-])c(NC(=O)COC(=O)C2CC3CCCC(C2)C3=O)c1C (stereo not drawn),2.3,-0.5,3.2,-9.9,34.2*,8.5,31.9*
N#CCC(=O)Nc1ccc(C(=O)OCC(=O)NC2CCCCCC2)cc1,2.6,6.1,4.8,0.4,83.1*,3.8,84.0*
CCCOC(=O)c1ccc(Oc2c(-c3ccc(O)cc3O)n[nH]c2C)cc1,-6.8,19.5,9.1,17.4,-10.1,8.9,nt
NC(=O)c1ccsc1NC(=O)COC(=O)c1ccc([N+](=O)[O-])o1,-1.2,4.9,-4.3,13.6,-1.1,5.7,nt
C[C@H](CO)N1C[C@H](C)[C@@H](CN(C)C(=O)c2ccc3ccn(C)c3c2)OCc2cn(nn2)CCCC1=O,nt,nt,-2.8,-15.2,nt,nt,nt
Cc1c(NS(=O)(=O)c2cccc(C(=O)OCC(=O)c3ccc(Cl)cc3)c2)c(=O)n(-c2ccccc2)n1C,10.2,nt,3.9,-0.3,30.2*,0.2,9.1
COc1cc(/C=C/C(=O)OCC(=O)N2CCC(C)CC2)ccc1OCC#N,1.1,0.4,12.6,-5.2,41.6*,8.8,22.2
CC(C)[C@H](NC(=O)c1ccco1)C(=O)N1CCC[C@H]1C(=O)NCc1ccccc1,nt,nt,11.9,1.5,nt,nt,nt
Cc1c(C(=O)N/N=C/c2ccc(O)cc2)sc(=S)n1C,0.7,-2.5,23.8,14.8,7.1,7.8,nt
O=c1oc(-c2ccccc2F)nc2c1cnn2-c1ccccc1,4.0,0.2,5.8,4.6,73.8*,7.7,44.6*
COc1cccc(COC(=O)c2ccc3c(c2)NC(=O)C(C)S3)c1OC (stereo not drawn),-1.9,5.0,11.8,13.9,4.5,0.2,nt
CCOc1ccc(CCNS(=O)(=O)c2ccc3c(c2)N(C(C)=O)CCO3)cc1OCC,0.0,4.9,12.5,1.8,2.9,5.0,nt
COC(=O)C1=C(C)N(C)C(=NCc2ccc3c(c2)OCO3)NC1c1ccc(F)cc1 (stereo not drawn),nt,nt,11.1,-5.0,nt,nt,nt
O=C(C(=O)N1CCC(CNC(=O)c2cccnc2Cl)CC1)c1cc2ccccc2o1,nt,nt,2.9,5.1,nt,nt,nt
Nc1ncnc2c1ncn2[C@@H]1O[C@H](C(=O)N[C@@H](CCc2ccccc2)C(=O)N2CCN(C(=O)N3CCOCC3)CC2)[C@@H](O)[C@H]1O,nt,nt,-8.6,3.8,nt,nt,nt
CC(=O)NC(CCS(C)(=O)=O)C(=O)Nc1ccccc1 (stereo not drawn),4.1,-0.8,-3.7,2.6,-1.6,-0.8,nt
CC(C)C[C@H]1COc2cc(NCCO)ccc2S(=O)(=O)N1,nt,nt,5.6,7.6,nt,nt,nt
CN(C)C(=O)CCc1ccc2c3c([nH]c2c1)[C@]1(C)[C@@H](C(=O)N2CCCCC2)C[C@H](CC(=O)NC(C)(C)C)C(=O)N1CC3,0.1,-4.6,1.6,-0.8,-1.4,3.6,nt
COc1cccc(OC)c1C(=O)OCC(=O)NCc1ccco1,7.0,1.5,1.6,-1.2,-2.1,4.0,nt
C/C(=N\OC(=O)c1ccc(C)cc1)c1sc(C)nc1C,1.9,24.4,5.3,-7.8,54.8*,0.1,43.1*
C[C@H]1CN([C@@H](C)CO)C(=O)CCCn2cc(nn2)CO[C@@H]1CN(C)C(=O)c1ccccc1,nt,nt,-2.1,-7.7,nt,nt,nt
CCN(CC)S(=O)(=O)c1ccc2c(c1)nc(CCC(=O)OCC(=O)N1CCc3ccccc31)n2C,5.2,3.2,7.0,9.1,70.7*,7.2,81.6*
SMILES,PAFAH1B2 FP inh,pPAFAH FP inh,ARFGAP1 inhibitor,ASAP1 GAP inh,PAFAH2 FP inh,PAFAH1B3 inh,PAFAH2 FP conf
O=C(COC(=O)C1CC2C=CC1C2)Nc1cccc(S(=O)(=O)N2CCCCCC2)c1 (stereo not drawn),3.1,16.4,2.1,4.5,35.7*,12.3,24.0
Nc1nc2cc3c(cc2cc1C(=O)NCc1cccnc1)OCO3,nt,nt,3.2,2.5,nt,nt,nt
O=C(Cn1[nH]c(=O)c2ccccc2c1=O)NCCN1C(=O)S/C(=C\c2ccccc2)C1=O,2.1,9.2,0.9,-2.6,31.5*,3.8,4.3
N#Cc1cccnc1N1CCN(C(c2ccnc3ccccc23)c2nnnn2-c2ccc3c(c2)OCCO3)CC1 (stereo not drawn),nt,nt,7.2,-2.4,nt,nt,nt
O=C(COC(=O)c1n[nH]c2ccccc12)Nc1ccccc1F,3.9,-10.6,5.0,-0.8,43.7*,-4.7,43.0*
COc1ccccc1CNC(=O)C1(C)CCN1Cc1ccc2ccccc2c1 (stereo not drawn),nt,nt,-6.9,1.1,nt,nt,nt
Cc1cc2c(cc(C(=O)N3CCC(C(=O)NC4CCCC4)CC3)n2Cc2c(F)cccc2Cl)o1,3.7,-0.6,-0.7,-0.8,63.8*,-1.9,49.4*
Cc1cccn2c(=O)c3cc(S(=O)(=O)c4ccccc4)c(=N)n(Cc4cccnc4)c3nc12,5.5,3.5,-5.0,9.7,37.9*,10.1,32.6*
COc1ccc(C(=O)OCC(=O)NC2CCCC2)c(OC)c1,-1.1,5.6,3.0,-5.8,70.4*,0.0,55.9*
O=C(COC(=O)/C=C/c1ccco1)Nc1ncc(Cl)cc1Cl,2.4,10.9,-0.7,-4.1,47.1*,6.0,26.7
O=C(CSc1cccc[n+]1[O-])c1ccccc1Br,3.5,0.0,-2.7,0.5,39.3*,2.1,38.7*
COC(=O)C1CCN(C(=O)COC(=O)c2ccc3[nH]c4c(c3c2)CCCC4)CC1,0.5,3.4,0.6,12.8,7.5,5.6,nt
CSc1nc2c(cnn2-c2ccccc2)c(=O)n1N,-3.2,5.5,3.1,1.3,1.1,0.9,nt
Cc1oc(-c2ccccc2)nc1C(=O)Nc1nccs1,4.4,7.1,-1.1,-8.0,31.9*,3.4,1.0
O=C(COC(=O)/C=C/c1ccc(OC(F)F)cc1)NC1CCCCCC1,3.9,21.1,12.3,2.8,74.9*,6.1,69.8*
O=S1(=O)CC/C(=N\Nc2ccccc2)c2ccsc21,-2.8,5.0,-6.5,4.8,2.1,8.3,nt
COc1ccc(C(=O)OCC(=O)NC2CCCCCC2)c(OC)c1,3.8,nt,-6.5,-7.6,81.9*,10.8,77.9*
COC(=O)Cc1nnn2c1[C@@H](C)[C@@H](c1ccccc1Br)OC[C@H](C)C2,nt,nt,-5.1,-5.6,nt,nt,nt
